Results from different studies.
Lines come from different studies, so protocols differ.
Target: Acetylcholinesterase (ache, Electrophorus electricus, UniProt O42275)
Read-out: enzyme activity
Action: inhibitor

SMILES	assay	setting	IC50 [µM]
CC=C1[C@H]2C=C(C)C[C@]1(N)c1cc(OC)c(=O)[nH]c1C2	Ellman		0.16
Cc1c(C(=O)[C@H]2[C@H](c3cn(C)c4ccccc34)[C@H]3CSCN3[C@]23C(=O)Nc2cc(Cl)ccc23)cnn1-c1ccccc1	Ellman		> 100
CC=C1[C@H]2C=C(C)C[C@]1(N)c1cc(C)c(=O)[nH]c1C2	Ellman		0.35
CC(C)=CCC/C(C)=C/COc1cc(O)cc(O)c1C(=O)c1ccccc1			192
COc1cccc2cc(C(=O)NCC3CCN(Cc4ccccc4)CC3)oc12	Ellman		19.9
Cc1c(C(=O)[C@H]2[C@H](c3c[nH]c4ccc(Br)cc34)[C@H]3CCCN3[C@]23C(=O)Nc2ccccc23)cnn1-c1ccccc1	Ellman		> 100
O=C(NCCN1CCN(Cc2ccccc2)CC1)c1cc2cccc(O)c2o1	Ellman		20
CC=C1[C@H]2C=C(C)C[C@]1(N)c1cc(F)c(=O)[nH]c1C2	Ellman		1.23
Cc1c(C(=O)[C@H]2[C@H](c3cn(C)c4ccccc34)[C@H]3CSCN3[C@]23C(=O)Nc2ccccc23)cnn1-c1ccccc1	Ellman		> 100
CCOc1ccc(C=NNC(=S)NCC(=O)c2ccc(-c3ccccc3)cc2)cc1	Ellman		460
CC=C1[C@H]2C=C(C)C[C@]1(N)c1cc(C#N)c(=O)[nH]c1C2	Ellman		33.9
C#CCN(C)c1nc(NCCCC2CCN(Cc3ccccc3)CC2)c(C#N)cc1C#N	Ellman		0.00619
Cc1c(C(=O)[C@H]2[C@H](c3c[nH]c4ccc(Br)cc34)[C@H]3CSCN3[C@]23C(=O)Nc2ccc([N+](=O)[O-])cc23)cnn1-c1ccccc1	Ellman		24.1
CC(C)c1cc(C(C)C)c(S(=O)(=O)NNC(=O)C(=O)NNS(=O)(=O)c2c(C(C)C)cc(C(C)C)cc2C(C)C)c(C(C)C)c1	Ellman	with preincubation	4.25
Cc1c(C(=O)[C@H]2[C@H](c3c[nH]c4ccccc34)[C@H]3CSCN3[C@]23C(=O)Nc2ccccc23)cnn1-c1ccccc1	Ellman		57.1
O=C(CNC(=S)NN=Cc1ccc([N+](=O)[O-])cc1)c1ccc([N+](=O)[O-])cc1	Ellman		446
COc1cccc2cc(C(=O)NCCN3CCN(Cc4ccccc4)CC3)oc12	Ellman		4
CC=C1[C@H]2C=C(C)C[C@]1(N)c1cc(I)c(=O)[nH]c1C2	Ellman		14.1
CC1(C)O[C@H]2CC(=O)OC[C@]23[C@H]2CC[C@@]4(C)[C@H](c5ccoc5)OC(=O)[C@H]5O[C@]54[C@]2(C)C(=O)C[C@@H]13	Ellman		1060
C#CCNc1nc(NCCCC2CCN(Cc3ccccc3)CC2)c(C#N)cc1C#N	Ellman		0.0047
CC=C1[C@H]2C=C(C)C[C@]1(N)c1cc(OCCCC)c(=O)[nH]c1C2	Ellman		110
